Published values of several laboratories.
Protocols differ between the studies behind these lines.

Compound | assay | test system | conditions | endpoint | value
CC1(C)NC(=O)N(c2ccc(F)c(Br)c2)C1=O | HPLC |  | pH 7.4 | chromatographic logD | 2.4
CN1CCN(c2cccc(-c3ccc4ncnc(Nc5ccc(Cl)c(Cl)c5)c4c3)c2)CC1 | shake flask | aqueous buffer | pH 7.4 | logD | > 4.1
O=C1NC2(CCS(=O)(=O)CC2)C(=O)N1c1ccc(F)c(C(F)(F)F)c1 | HPLC |  | pH 7.4 | chromatographic logD | 2.6
FC(F)(F)c1cc(Nc2ncnc3ccc(-c4cccc(N5CCOCC5)c4)cc23)ccc1Cl | shake flask | aqueous buffer | pH 7.4 | logD | > 4.1
CC(C)(N)COCC(=O)N1CCC[C@H](C(=O)NCc2nc(-c3ccc(C(F)(F)F)cc3)cs2)C1 | metabolic stability | male Sprague-Dawley rat, liver microsomes | 0.5 µM | microsomal CLint | 9.9 µL/min/mg
CC(C)n1c(C2CCNCC2)nc2c([N+](=O)[O-])c(Br)c(Br)cc21 |  | human, urine | oral, 50 mg, single dose | renal clearance | 14.5 mL/min
C[C@H]1[C@@H](C(=O)NCc2nc(-c3ccc(C#N)cc3)cs2)CCCN1C(=O)[C@H]1CCO1 | metabolic stability | male Sprague-Dawley rat, liver microsomes | 0.5 µM | microsomal CLint | 45 µL/min/mg
c1ccc(Oc2ccc(Nc3c4c(nc5ccccc35)CCC4)cc2)cc1 | HPLC |  | pH 7.4 | chromatographic logD | > 5.3
COc1ccc2c(c1)CN(C(=O)CCN1CCC(Cc3ccccc3)CC1)CC[S@@+]2[O-] |  | male human, plasma | intravenous, 0.6 mg/kg, healthy volunteers | clearance | 175 mL/min
OC[C@H]1O[C@@H](c2cc(Cc3ccc(C4CC4)cc3)c(Cl)c3c2CCO3)[C@H](O)[C@@H](O)[C@@H]1O |  | human, plasma | oral, 0.3 mg, single dose, fasted | CL/F | 9410 mL/h
O=c1c2c([nH]c3c(Oc4ccc(OC(F)(F)F)cc4)cccc13)CCCC2 | metabolic stability | human, liver microsomes | 1 µM, pH 7.4 | microsomal CLint | 21 µL/min/mg
CCS(=O)(=O)N1CCC2(CC1)NC(=O)N(c1ccc(F)c(C(F)(F)F)c1)C2=O | HPLC |  | pH 7.4 | chromatographic logD | 3.1
CN1CCC(Oc2ccc3c(=O)c4c(F)cc(Cl)cc4[nH]c3c2)CC1 | metabolic stability | human, liver microsomes | 1 µM, pH 7.4 | microsomal CLint | 24.9 µL/min/mg
Cc1cc(S(=O)(=O)N[C@H]2CC[C@H](CN3CCN(c4ccc(C5CCC(=O)NC5=O)c(Cl)c4)CC3)CC2)ccc1Nc1ncc(C(F)(F)F)c(N2CCC[C@](C)(O)C2)n1 (stereo partly shown) | metabolic stability | human, liver microsomes | 1 µM | scaled CLint | 20 mL/min/kg
CC1(C)NC(=O)N(c2cccc(C(F)(F)F)n2)C1=O | HPLC |  | pH 7.4 | chromatographic logD | 1.6
O=c1c2ccc(Oc3ccc(OC(F)(F)F)cc3)cc2[nH]c2cc(F)c(Cl)cc12 | metabolic stability | human, liver microsomes | 1 µM, pH 7.4 | microsomal CLint | 2.59 µL/min/mg

Compound | assay | test system | conditions | endpoint | value
COCC(=O)N1CCC[C@H](C(=O)NCc2nc(-c3ccc(C)nc3)cs2)C1 | metabolic stability | human, liver microsomes | 0.5 µM | microsomal CLint | 5.1 µL/min/mg
Clc1ccc(Nc2ncnc3ccc(-c4cccc(N5CCOCC5)c4)cc23)cc1Cl | shake flask | aqueous buffer | pH 7.4 | logD | > 4.2
O=C(NCc1nc(-c2ccc(C(F)(F)F)cc2)cs1)[C@H]1CCCN(C(=O)COCCN2CCCC2)C1 | metabolic stability | human, liver microsomes | 0.5 µM | microsomal CLint | 14 µL/min/mg
C[C@H]1CN(CC2CCN(c3ccc(C4CCC(=O)NC4=O)cc3F)CC2)CC[C@H]1NS(=O)(=O)c1ccc(Nc2ncc(C(F)(F)F)c(N3CCC[C@](C)(O)C3)n2)c(F)c1 (stereo partly shown) | metabolic stability | human, liver microsomes | 1 µM | scaled CLint | 23 mL/min/kg
c1coc(Nc2ncnc3ccc(-c4cncc(N5CCOCC5)n4)cc23)n1 | shake flask | aqueous buffer | pH 7.4 | logD | 3.5
CC1(C(F)(F)F)NC(=O)N(c2ccc(F)c(C(F)(F)F)c2)C1=O (stereo not shown) | HPLC |  | pH 7.4 | chromatographic logD | 3.5
CCONC(=O)N1CCC[C@H](C(=O)N[C@@H](C)c2nc(-c3ccc(C#N)cc3)cs2)C1 | metabolic stability | male Sprague-Dawley rat, liver microsomes | 0.5 µM | microsomal CLint | 36 µL/min/mg
CC1(C)NC(=O)N(c2ccc(F)c(OC(F)(F)F)c2)C1=O | HPLC |  | pH 7.4 | chromatographic logD | 2.9
N#Cc1cccc(-c2ccc3ncc(-c4cc(F)cc(F)c4)c(N4CCC(N)CC4)c3c2)c1O |  | human, plasma | intravenous, 50 µg | clearance | 85 mL/min
CCONC(=O)N1CCC[C@H](C(=O)NCc2nc(-c3ccc(C#N)cc3)cs2)C1 | metabolic stability | human, liver microsomes | 0.5 µM | microsomal CLint | 9 µL/min/mg
CC1(C)NC(=O)N(c2ccc(F)c(S(C)(=O)=O)c2)C1=O | HPLC |  | pH 7.4 | chromatographic logD | 1.2
COCC(=O)N1CCC[C@H](C(=O)NCc2nc(-c3ccc(C#N)cc3)cs2)C1 | metabolic stability | human, liver microsomes | 0.5 µM | microsomal CLint | 10 µL/min/mg
O=c1c2c([nH]c3ccc(F)c(Oc4ccc(OC(F)(F)F)cc4)c13)CCCC2 | metabolic stability | human, liver microsomes | 1 µM, pH 7.4 | microsomal CLint | 92.7 µL/min/mg
COCC(=O)N1CCC[C@H](C(=O)NCc2nc(-c3ccccc3)cs2)C1 | metabolic stability | male Sprague-Dawley rat, hepatocytes | 0.5 µM | scaled CLint | 32 mL/min/kg
C[C@H]1CN(c2ccc(C3CCC(=O)NC3=O)cc2F)CCN1CC12CCC(NS(=O)(=O)c3ccc(Nc4ncc(C(F)(F)F)c(N5CCC[C@](C)(O)C5)n4)c(F)c3)(CC1)CO2 (stereo partly shown) | metabolic stability | human, liver microsomes | 1 µM | scaled CLint | 22 mL/min/kg
